# Reference: ChEMBL document CHEMBL1914423, “New imidazo[2,1-b]thiazole derivatives: synthesis, in vitro anticancer evaluation, and in silico studies” (Eur J Med Chem, 2011)
# How the values were obtained:
# Type in all cases: functional
# CCRF-CEM = assay: Anticancer activity against human CCRF-CEM cells after 48 hrs by SRB assay
# Summary of the method: (§1)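 NCI five-dose screen. Cells in RPMI 1640 with 5% FBS and 2 mM L-glutamine, seeded at 5000–40,000 cells/well according to doubling time, then pre-incubated 24 h at 37 °C in 5% CO2. Drugs dissolved in DMSO, five concentrations by 10-fold or 1/2-log dilution. Cells fixed with TCA, SRB-stained, A515 read. IC50 solved from [(Ti−Tz)/(C−Tz)]×100 = 50.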
# K562 = assay: Anticancer activity against human K562 cells after 48 hrs by SRB assay; conditions: K562, 48 h; summary of the method: as §1
# MOLT-4 = assay: Anticancer activity against human MOLT4 cells after 48 hrs by SRB assay; conditions: MOLT-4, 48 h
# A549 = assay: Anticancer activity against human A549 cells after 48 hrs by SRB assay; conditions: A549, 48 h; summary of the method: as §1
# HOP-92 = assay: Anticancer activity against human HOP92 cells after 48 hrs by SRB assay; conditions: HOP-92, 48 h; summary of the method: as §1
# HCC 2998 = assay: Anticancer activity against human HCC2998 cells after 48 hrs by SRB assay; conditions: HCC 2998, 48 h; summary of the method: as §1
# HCT-116 = assay: Anticancer activity against human HCT116 cells after 48 hrs by SRB assay; conditions: HCT-116, 48 h; summary of the method: as §1
# HCT-15 = assay: Anticancer activity against human HCT15 cells after 48 hrs by SRB assay; conditions: HCT-15, 48 h; summary of the method: as §1
# KM12 = assay: Anticancer activity against human KM12 cells after 48 hrs by SRB assay; conditions: KM12, 48 h; summary of the method: as §1
# SW-620 = assay: Anticancer activity against human SW620 cells after 48 hrs by SRB assay; conditions: SW-620, 48 h
# Summary of the method: (§2)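 NCI-60 five-dose mode: cells in RPMI 1640 with 5% FBS and 2 mM glutamine, plated at 5000–40,000 cells/well, and preincubated 24 h, with time-zero plates TCA-fixed. Drug given at five concentrations (10-fold or ½-log serial dilutions). Cold TCA fixation 60 min at 4 °C, SRB stain, Tris solubilization, A515. IC50 taken where [(Ti−Tz)/(C−Tz)]×100 = 50.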
# SF-539 = assay: Anticancer activity against human SF539 cells after 48 hrs by SRB assay; conditions: SF-539, 48 h
# SNB-19 = assay: Anticancer activity against human SNB19 cells after 48 hrs by SRB assay; conditions: SNB-19, 48 h
# SNB-75 = assay: Anticancer activity against human SNB75 cells after 48 hrs by SRB assay; conditions: SNB-75, 48 h
# U-251 = assay: Anticancer activity against human U251 cells after 48 hrs by SRB assay; conditions: U-251, 48 h; summary of the method: as §2
# LOX IMVI = assay: Anticancer activity against human LOXIMVI cells after 48 hrs by SRB assay; summary of the method: as §1
# MDA-MB-435 = assay: Anticancer activity against human MDA-MB-435 cells after 48 hrs by SRB assay; conditions: MDA-MB-435, 48 h; summary of the method: as §1
# SK-MEL-2 = assay: Anticancer activity against human SK-MEL-2 cells after 48 hrs by SRB assay; conditions: SK-MEL-2, 48 h
# SK-MEL-5 = assay: Anticancer activity against human SK-MEL-5 cells after 48 hrs by SRB assay; conditions: SK-MEL-5, 48 h
# UACC-257 = assay: Anticancer activity against human UACC257 cells after 48 hrs by SRB assay; conditions: UACC-257, 48 h; summary of the method: as §2
# UACC-62 = assay: Anticancer activity against human UACC62 cells after 48 hrs by SRB assay; conditions: UACC-62, 48 h; summary of the method: as §2
# OVCAR-3 = assay: Anticancer activity against human OVCAR3 cells after 48 hrs by SRB assay; conditions: OVCAR-3, 48 h
# OVCAR-4 = assay: Anticancer activity against human OVCAR4 cells after 48 hrs by SRB assay; conditions: OVCAR-4, 48 h
# OVCAR-5 = assay: Anticancer activity against human OVCAR5 cells after 48 hrs by SRB assay; conditions: OVCAR-5, 48 h
# NCI/ADR-RES = assay: Anticancer activity against human NCI/ADR-RES cells after 48 hrs by SRB assay
# A498 = assay: Anticancer activity against human A498 cells after 48 hrs by SRB assay; conditions: A498, 48 h; summary of the method: as §1
# ACHN = assay: Anticancer activity against human ACHN cells after 48 hrs by SRB assay; summary of the method: as §1
# MDA-MB-231 = assay: Anticancer activity against human MDA-MB-231 cells after 48 hrs by SRB assay; conditions: MDA-MB-231, 48 h; summary of the method: as §1
# [1] = read-out: LC50 (the source's name)
compound,measurement,setting,value
COc1cccc(-c2nc3sccn3c2-c2ccnc(NCCNC(=O)Nc3cccc(C(F)(F)F)c3)n2)c1,GI50,CCRF-CEM,8.43 µM
same,TGI,CCRF-CEM,> 100 µM
same,CC50,CCRF-CEM; [1],> 100 µM
same,GI50,K562,3.48 µM
same,TGI,K562,> 100 µM
same,CC50,K562; [1],> 100 µM
same,GI50,MOLT-4,3.27 µM
same,TGI,MOLT-4,9.94 µM
same,CC50,MOLT-4; [1],> 100 µM
same,GI50,A549,3.82 µM
same,LC50 (concentration giving 50% net tumour cell kill),A549,> 100 µM
same,TGI,A549,17.1 µM
same,GI50,HOP-92,0.853 µM
same,TGI,HOP-92,9.47 µM
same,CC50,HOP-92; [1],> 100 µM
same,GI50,HCC 2998,3.75 µM
same,TGI,HCC 2998,18.7 µM
same,CC50,HCC 2998; [1],> 100 µM
same,GI50,HCT-116,3.45 µM
same,TGI,HCT-116,11.6 µM
same,CC50,HCT-116; [1],> 100 µM
same,GI50,HCT-15,3.05 µM
same,TGI,HCT-15,16.4 µM
same,CC50,HCT-15; [1],> 100 µM
same,GI50,KM12,3.36 µM
same,TGI,KM12,10.1 µM
same,CC50,KM12; [1],39.3 µM
same,GI50,SW-620,4.47 µM
same,TGI,SW-620,91.5 µM
same,CC50,SW-620; [1],> 100 µM
same,GI50,SF-539,3.83 µM
same,TGI,SF-539,17.1 µM
same,CC50,SF-539; [1],56.5 µM
same,GI50,SNB-19,7.77 µM
same,TGI,SNB-19,> 100 µM
same,CC50,SNB-19; [1],> 100 µM
same,GI50,SNB-75,3.41 µM
same,TGI,SNB-75,21.7 µM
same,CC50,SNB-75; [1],> 100 µM
same,GI50,U-251,3.95 µM
same,TGI,U-251,19.8 µM
same,CC50,U-251; [1],> 100 µM
same,GI50,LOX IMVI,4.11 µM
same,TGI,LOX IMVI,> 100 µM
same,CC50,LOX IMVI; [1],> 100 µM
same,GI50,MDA-MB-435,2.95 µM
same,TGI,MDA-MB-435,12.3 µM
same,CC50,MDA-MB-435; [1],> 100 µM
same,GI50,SK-MEL-2,2.03 µM
same,TGI,SK-MEL-2,4.46 µM
same,CC50,SK-MEL-2; [1],9.78 µM
same,GI50,SK-MEL-5,4.27 µM
same,TGI,SK-MEL-5,15.9 µM
same,CC50,SK-MEL-5; [1],40.6 µM
same,GI50,UACC-257,4.34 µM
same,TGI,UACC-257,16.5 µM
same,CC50,UACC-257; [1],65.9 µM
same,GI50,UACC-62,2.55 µM
same,TGI,UACC-62,7.48 µM
same,CC50,UACC-62; [1],27.7 µM
same,GI50,OVCAR-3,4.22 µM
same,TGI,OVCAR-3,20.3 µM
same,CC50,OVCAR-3; [1],> 100 µM
same,GI50,OVCAR-4,3.78 µM
same,TGI,OVCAR-4,34.1 µM
same,CC50,OVCAR-4; [1],> 100 µM
same,GI50,OVCAR-5,6.37 µM
same,TGI,OVCAR-5,52.2 µM
same,CC50,OVCAR-5; [1],> 100 µM
same,GI50,NCI/ADR-RES,3.45 µM
same,TGI,NCI/ADR-RES,> 100 µM
same,CC50,NCI/ADR-RES; [1],> 100 µM
same,GI50,A498,2.44 µM
same,TGI,A498,17.5 µM
same,CC50,A498; [1],> 100 µM
same,GI50,ACHN,3.17 µM
same,TGI,ACHN,19.1 µM
same,CC50,ACHN; [1],> 100 µM
same,GI50,MDA-MB-231,3.47 µM
same,TGI,MDA-MB-231,12 µM
same,CC50,MDA-MB-231; [1],> 100 µM
